Measured values taken from ChEMBL document CHEMBL3872205, “Design, synthesis and evaluation of novel potent angiotensin II receptor 1 antagonists” (Eur J Med Chem, 2016).

Experiments:
Rattus norvegicus = assay: Toxicity in rat model assessed as effect on heart rate at 10 to 15 mg/kg, po up to 24 hrs; type: organism-based; conditions: in vivo
[1] = Toxicity in ICR mouse assessed as mortality at 2343.75 mg/kg, ig after 2 weeks; type: organism-based; conditions: in vivo, po
[2] = Cmax in Wistar rat plasma at 30 mg/kg, po by HPLC analysis; type: ADME, organism-based; design: dose 30 mg/kg, route oral
[3] = Toxicity in ICR mouse assessed as mortality at 1500 mg/kg, ig after 2 weeks; type: organism-based; conditions: in vivo, po
[4] = AUC (0 to infinity) in Wistar rat lung at 15 mg/kg, po by HPLC analysis; type: ADME, organism-based; design: dose 15 mg/kg, route oral, time infinity
Summary of the method: (§1)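 Wistar rats (180 ± 20 g) were dosed orally at 10, 15 or 30 mg/kg. Heart, liver, spleen, lung, kidney and brain were collected at 0–72 h (n = 6 per point). Tissue was rinsed, blotted and homogenized in saline (0.25 g/1 mL), then spun at 10,000 × g. Supernatant was methanol-extracted, dried under nitrogen at 50 °C, reconstituted in methanol and run on C18 HPLC (acetonitrile 60%/water 40%, 1.0 mL/min).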

[5] = MRT (0 to infinity) in Wistar rat kidney at 10 mg/kg, po by HPLC analysis; type: ADME, organism-based
Summary of the method: (§2)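 Male Wistar rats (180 ± 20 g) received a single oral dose of 10, 15 or 30 mg/kg. Tissues were collected at 0, 0.5, 1, 2, 4, 6, 8, 12, 24, 48 and 72 h (n = 6 per point). Samples of 0.25 g were rinsed, then homogenized in saline (0.25 g/1 mL) and centrifuged at 10,000 × g. Supernatant was methanol-extracted, dried under nitrogen at 50 °C and reconstituted in methanol. Analysis was by C18 HPLC (acetonitrile 60% / water 40%, 1.0 mL/min).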

[6] = Tmax in Wistar rat brain at 30 mg/kg, po by HPLC analysis; type: ADME, organism-based; summary of the method: as §2
[7] = AUC (0 to 72 hrs) in Wistar rat kidney at 30 mg/kg, po by HPLC analysis; type: ADME, organism-based; design: time < 72 hr, dose 30 mg/kg, route oral; summary of the method: as §1
[8] = MRT (0 to infinity) in Wistar rat plasma at 10 mg/kg, po by HPLC analysis; type: ADME, organism-based
Summary of the method: (§3)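 Male Wistar rats (180 ± 20 g), 6 per dose group, each given a single oral dose. Blood was drawn by retro-orbital puncture into heparin at predose and at 0.5, 1, 2, 4, 6, 8, 12, 24, 48 and 72 h, then spun at 4000 × g and 4 °C. Plasma with internal standard was acetonitrile-precipitated, filtered and run on reverse-phase C18 HPLC (0.02 mol/L KH2PO4 55% / acetonitrile 45%, 1.0 mL/min). Calibration standards were 0.1–10 µg/mL, fitted by peak-height ratio with 1/conc² weighting.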

[9] = AUC (0 to infinity) in Wistar rat plasma at 15 mg/kg, po by HPLC analysis; type: ADME, organism-based; design: dose 15 mg/kg, route oral, time infinity
Summary of the method: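 Male Wistar rats (180 ± 20 g, n = 6 per group) got one oral dose. Heparinized blood was taken by retro-orbital puncture before dosing and at 0.5–72 h. Plasma was spun at 4000 × g, 4 °C, 10 min, spiked with internal standard and protein-precipitated with acetonitrile. Analysis was reverse-phase C18 HPLC (0.02 mol/L KH2PO4 55%/acetonitrile 45%, 1.0 mL/min). Calibration used 0.1–10 µg/mL, peak-height ratio, weighting concentration^-2.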

[10] = Cmax in Wistar rat spleen at 15 mg/kg, po by HPLC analysis; type: ADME, organism-based; design: dose 15 mg/kg, route oral
Summary of the method: (§4)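 Tissue distribution in male Wistar rats given oral 10, 15 or 30 mg/kg; heart, liver, spleen, lung, kidney and brain collected predose and 0.5–72 h post-dose (n = 6 per time). Tissue rinsed in saline, homogenised 0.25 g/1 mL saline, methanol extraction, dried under nitrogen, reconstituted in methanol. Analysis by reverse-phase C18 HPLC, acetonitrile/water 60:40, 1.0 mL/min, ambient temperature.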

[11] = MRT (0 to infinity) in Wistar rat Heart at 30 mg/kg, po by HPLC analysis; type: ADME, organism-based; summary of the method: as §2
[12] = MRT (0 to infinity) in Wistar rat lung at 30 mg/kg, po by HPLC analysis; type: ADME, organism-based; summary of the method: as §2
[13] = Tmax in Wistar rat lung at 15 mg/kg, po by HPLC analysis; type: ADME, organism-based; summary of the method: as §2
[14] = AUC (0 to 72 hrs) in Wistar rat Heart at 15 mg/kg, po by HPLC analysis; type: ADME, organism-based; design: time < 72 hr, dose 15 mg/kg, route oral; summary of the method: as §1
[15] = AUC (0 to 72 hrs) in Wistar rat kidney at 15 mg/kg, po by HPLC analysis; type: ADME, organism-based; design: dose 15 mg/kg, time < 72 hr, route oral; summary of the method: as §1
[16] = AUC (0 to 72 hrs) in Wistar rat liver at 10 mg/kg, po by HPLC analysis; type: ADME, organism-based; design: time < 72 hr, dose 10 mg/kg, route oral; summary of the method: as §1
[17] = MRT (0 to 72 hrs) in Wistar rat plasma at 30 mg/kg, po by HPLC analysis; type: ADME, organism-based; summary of the method: as §3
[18] = Tmax in Wistar rat plasma at 30 mg/kg, po by HPLC analysis; type: ADME, organism-based; summary of the method: as §3
[19] = Half life in Wistar rat spleen at 10 mg/kg, po by HPLC analysis; type: ADME, organism-based; summary of the method: as §4
[20] = AUC (0 to 72 hrs) in Wistar rat liver at 15 mg/kg, po by HPLC analysis; type: ADME, organism-based; design: dose 15 mg/kg, time < 72 hr, route oral; summary of the method: as §1
[21] = Tmax in Wistar rat brain at 15 mg/kg, po by HPLC analysis; type: ADME, organism-based; summary of the method: as §2
[22] = Cmax in Wistar rat plasma at 15 mg/kg, po by HPLC analysis; type: ADME, organism-based; design: dose 15 mg/kg, route oral
[23] = MRT (0 to 72 hrs) in Wistar rat lung at 30 mg/kg, po by HPLC analysis; type: ADME, organism-based; summary of the method: as §2
[24] = Cmax in Wistar rat brain at 15 mg/kg, po by HPLC analysis; type: ADME, organism-based; design: dose 15 mg/kg, route oral; summary of the method: as §1
[25] = Half life in Wistar rat lung at 15 mg/kg, po by HPLC analysis; type: ADME, organism-based; summary of the method: as §4
[26] = Tmax in Wistar rat lung at 30 mg/kg, po by HPLC analysis; type: ADME, organism-based; summary of the method: as §2
[27] = MRT (0 to infinity) in Wistar rat spleen at 10 mg/kg, po by HPLC analysis; type: ADME, organism-based; summary of the method: as §2
[28] = Cmax in Wistar rat liver at 30 mg/kg, po by HPLC analysis; type: ADME, organism-based; design: dose 30 mg/kg, route oral; summary of the method: as §4
[29] = Toxicity in ICR mouse assessed as mortality at 1875 mg/kg, ig after 2 weeks; type: organism-based; conditions: in vivo, po
[30] = Cmax in Wistar rat spleen at 10 mg/kg, po by HPLC analysis; type: ADME, organism-based; design: dose 10 mg/kg, route oral; summary of the method: as §4
[31] = MRT (0 to 72 hrs) in Wistar rat brain at 30 mg/kg, po by HPLC analysis; type: ADME, organism-based; summary of the method: as §4
[32] = AUC (0 to 72 hrs) in Wistar rat spleen at 15 mg/kg, po by HPLC analysis; type: ADME, organism-based; design: dose 15 mg/kg, time < 72 hr, route oral; summary of the method: as §1
[33] = Half life in Wistar rat brain at 10 mg/kg, po by HPLC analysis; type: ADME, organism-based; summary of the method: as §4
[34] = Tmax in Wistar rat Heart at 15 mg/kg, po by HPLC analysis; type: ADME, organism-based; summary of the method: as §2
[35] = Cmax in Wistar rat kidney at 10 mg/kg, po by HPLC analysis; type: ADME, organism-based; design: dose 10 mg/kg, route oral; summary of the method: as §4
Mus musculus = assay: Toxicity in ICR mouse assessed as change in body weight at 1200 mg/kg, po after 2 weeks; type: organism-based; conditions: in vivo, 336 h

For `CCCCC1=NC2(CCCC2)C(=O)N1Cc1ccc2c(ccn2-c2ccccc2-c2nnn[nH]2)c1`, the Activity (Rattus norvegicus) was “Non-Toxic”, the mortality at 336 h [1] was 80% and the Cmax [2] was 5760 ng/mL. For the same compound, the mortality at 336 h [3] was 50%, the AUC(0-inf) [4] was 1350 ng·h/mL and the MRT inf [5] was 25.3 h. For the same compound, the Tmax [6] was 5.83 h, the AUC(0-t) at 72 h [7] was 22400 ng·h/mL and the MRT inf [8] was 6.61 h. The AUC(0-inf) [9] was 26100 ng·h/mL, the Cmax [10] was 2360 ng/mL and the MRT inf [11] was 28.1 h. For the same compound, the MRT inf [12] was 4.1 h, the Tmax [13] was 1 h and the AUC(0-t) at 72 h [14] was 5840 ng·h/mL. For the same compound, the AUC(0-t) at 72 h [15] was 5730 ng·h/mL, the AUC(0-t) at 72 h [16] was 3070 ng·h/mL and the MRT last [17] was 12.9 h. The Tmax [18] was 5 h, the half-life [19] was 17.9 h and the AUC(0-t) at 72 h [20] was 4890 ng·h/mL. It also gave a Tmax [21] of 4.83 h, a Cmax [22] of 2950 ng/mL and an MRT last [23] of 4.85 h. It also gave a Cmax [24] of 93.3 ng/mL, a half-life [25] of 2.46 h and a Tmax [26] of 2 h. It also gave an MRT inf [27] of 30.4 h, a Cmax [28] of 2000 ng/mL and a mortality at 336 h [29] of 60%. The Cmax [30] was 348 ng/mL, the MRT last [31] was 9.03 h and the AUC(0-t) at 72 h [32] was 11900 ng·h/mL. For the same compound, the half-life [33] was 2.73 h, the Tmax [34] was 4.67 h and the Cmax [35] was 180 ng/mL. The Activity (Mus musculus) was “Non-Toxic”.
